Experimental data published in ChEMBL document CHEMBL3098105, “7,7'-Diazaindirubin--a small molecule inhibitor of casein kinase 2 in vitro and in cells” (Bioorg Med Chem, 2014).

Columns and labels:
[1] = target: Calcium/calmodulin-dependent protein kinase type II subunit gamma (Homo sapiens) (UniProt Q13555); assay: Inhibition of human CaMK2gamma assessed as residual activity at 1 uM relative to control
[2] = target: Death-associated protein kinase 1 (Homo sapiens) (UniProt P53355); assay: Inhibition of human DAPK1 assessed as residual activity at 1 uM relative to control
[3] = target: Mast/stem cell growth factor receptor Kit (Homo sapiens) (UniProt P10721); assay: Inhibition of KIT (unknown origin) assessed as residual activity at 10 uM relative to control
[4] = organism: Homo sapiens; assay: Inhibition of S6K (unknown origin) assessed as residual activity at 1 uM relative to control
[5] = target: T1, Muscle, skeletal receptor tyrosine-protein kinase (Homo sapiens) (UniProt O15146); assay: Inhibition of MUSK (unknown origin) assessed as residual activity at 10 uM relative to control
T1 sequence (whole entry): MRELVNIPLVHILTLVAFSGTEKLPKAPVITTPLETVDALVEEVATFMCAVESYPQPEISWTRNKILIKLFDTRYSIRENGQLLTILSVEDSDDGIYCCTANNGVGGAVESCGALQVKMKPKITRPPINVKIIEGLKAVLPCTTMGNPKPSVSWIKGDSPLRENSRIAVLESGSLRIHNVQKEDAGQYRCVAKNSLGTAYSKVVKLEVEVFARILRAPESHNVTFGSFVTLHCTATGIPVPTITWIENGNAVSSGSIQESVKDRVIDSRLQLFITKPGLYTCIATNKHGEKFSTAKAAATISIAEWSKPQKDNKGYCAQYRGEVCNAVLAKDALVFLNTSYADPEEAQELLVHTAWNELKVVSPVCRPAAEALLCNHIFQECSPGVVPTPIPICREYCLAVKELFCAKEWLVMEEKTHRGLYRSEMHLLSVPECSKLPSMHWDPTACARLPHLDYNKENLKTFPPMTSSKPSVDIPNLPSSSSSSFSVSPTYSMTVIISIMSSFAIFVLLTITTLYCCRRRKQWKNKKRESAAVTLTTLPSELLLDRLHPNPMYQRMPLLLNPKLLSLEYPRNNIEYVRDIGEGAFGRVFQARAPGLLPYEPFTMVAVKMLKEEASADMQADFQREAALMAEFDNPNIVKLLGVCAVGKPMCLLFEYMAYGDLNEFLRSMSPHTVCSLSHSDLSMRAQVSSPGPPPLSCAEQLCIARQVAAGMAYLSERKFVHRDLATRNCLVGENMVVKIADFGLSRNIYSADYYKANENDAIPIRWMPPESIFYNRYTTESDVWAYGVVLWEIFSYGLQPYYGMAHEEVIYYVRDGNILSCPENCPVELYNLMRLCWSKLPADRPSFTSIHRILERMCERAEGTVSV

[6] = target: Calcium/calmodulin-dependent protein kinase type IV (Homo sapiens) (UniProt Q16566); assay: Inhibition of human CaMK4 assessed as residual activity at 1 uM relative to control
[7] = target: Cyclin-dependent kinase 2/cyclin E1 (Homo sapiens) (UniProt P24864+P24941); assay: Inhibition of human CDK2/cyclinE assessed as residual activity at 1 uM relative to control; assay type: protein-complex assay
[8] = target: Ephrin type-B receptor 2 (Homo sapiens) (UniProt P29323); assay: Inhibition of human EphB2 assessed as residual activity at 1 uM relative to control
Sequence of Ephrin type-B receptor 2 (Homo sapiens) (P29323 whole entry): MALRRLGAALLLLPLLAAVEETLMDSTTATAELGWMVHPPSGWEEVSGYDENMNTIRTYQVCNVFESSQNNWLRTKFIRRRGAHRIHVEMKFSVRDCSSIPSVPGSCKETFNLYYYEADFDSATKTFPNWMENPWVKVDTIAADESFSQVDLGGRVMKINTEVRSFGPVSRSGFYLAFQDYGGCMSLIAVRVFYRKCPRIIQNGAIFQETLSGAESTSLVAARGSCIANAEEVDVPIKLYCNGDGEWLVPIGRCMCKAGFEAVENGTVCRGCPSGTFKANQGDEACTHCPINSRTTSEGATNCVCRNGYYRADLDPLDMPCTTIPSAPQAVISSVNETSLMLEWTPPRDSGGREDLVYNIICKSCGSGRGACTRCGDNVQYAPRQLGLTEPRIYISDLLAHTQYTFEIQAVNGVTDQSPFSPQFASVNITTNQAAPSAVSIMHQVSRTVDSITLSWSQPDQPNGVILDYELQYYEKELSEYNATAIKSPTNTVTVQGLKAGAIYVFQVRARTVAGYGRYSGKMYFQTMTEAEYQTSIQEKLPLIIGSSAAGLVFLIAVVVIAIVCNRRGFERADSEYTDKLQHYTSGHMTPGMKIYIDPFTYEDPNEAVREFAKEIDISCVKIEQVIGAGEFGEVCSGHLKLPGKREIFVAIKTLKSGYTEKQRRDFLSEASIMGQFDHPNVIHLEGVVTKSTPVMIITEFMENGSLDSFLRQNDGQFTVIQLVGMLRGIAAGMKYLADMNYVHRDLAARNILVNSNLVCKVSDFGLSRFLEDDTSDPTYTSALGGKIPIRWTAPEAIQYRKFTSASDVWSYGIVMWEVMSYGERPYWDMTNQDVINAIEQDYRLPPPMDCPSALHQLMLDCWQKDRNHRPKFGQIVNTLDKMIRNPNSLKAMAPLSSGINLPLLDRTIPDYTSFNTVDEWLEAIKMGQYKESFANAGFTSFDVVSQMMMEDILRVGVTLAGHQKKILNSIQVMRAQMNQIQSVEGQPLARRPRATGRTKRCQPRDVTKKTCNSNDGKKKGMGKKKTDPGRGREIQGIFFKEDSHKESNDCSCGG

[9] = target: Serine/threonine-protein kinase 10 (Homo sapiens) (UniProt O94804); assay: Inhibition of human LOK assessed as residual activity at 1 uM relative to control
[10] = target: Macrophage colony-stimulating factor 1 receptor (Homo sapiens) (UniProt P07333); assay: Inhibition of human Fms assessed as residual activity at 1 uM relative to control
[11] = target: Platelet-derived growth factor receptor alpha (Homo sapiens) (UniProt P16234); assay: Inhibition of PDGFR-alpha (unknown origin) assessed as residual activity at 10 uM relative to control
Sequence of Platelet-derived growth factor receptor alpha (Homo sapiens) (P16234 whole entry): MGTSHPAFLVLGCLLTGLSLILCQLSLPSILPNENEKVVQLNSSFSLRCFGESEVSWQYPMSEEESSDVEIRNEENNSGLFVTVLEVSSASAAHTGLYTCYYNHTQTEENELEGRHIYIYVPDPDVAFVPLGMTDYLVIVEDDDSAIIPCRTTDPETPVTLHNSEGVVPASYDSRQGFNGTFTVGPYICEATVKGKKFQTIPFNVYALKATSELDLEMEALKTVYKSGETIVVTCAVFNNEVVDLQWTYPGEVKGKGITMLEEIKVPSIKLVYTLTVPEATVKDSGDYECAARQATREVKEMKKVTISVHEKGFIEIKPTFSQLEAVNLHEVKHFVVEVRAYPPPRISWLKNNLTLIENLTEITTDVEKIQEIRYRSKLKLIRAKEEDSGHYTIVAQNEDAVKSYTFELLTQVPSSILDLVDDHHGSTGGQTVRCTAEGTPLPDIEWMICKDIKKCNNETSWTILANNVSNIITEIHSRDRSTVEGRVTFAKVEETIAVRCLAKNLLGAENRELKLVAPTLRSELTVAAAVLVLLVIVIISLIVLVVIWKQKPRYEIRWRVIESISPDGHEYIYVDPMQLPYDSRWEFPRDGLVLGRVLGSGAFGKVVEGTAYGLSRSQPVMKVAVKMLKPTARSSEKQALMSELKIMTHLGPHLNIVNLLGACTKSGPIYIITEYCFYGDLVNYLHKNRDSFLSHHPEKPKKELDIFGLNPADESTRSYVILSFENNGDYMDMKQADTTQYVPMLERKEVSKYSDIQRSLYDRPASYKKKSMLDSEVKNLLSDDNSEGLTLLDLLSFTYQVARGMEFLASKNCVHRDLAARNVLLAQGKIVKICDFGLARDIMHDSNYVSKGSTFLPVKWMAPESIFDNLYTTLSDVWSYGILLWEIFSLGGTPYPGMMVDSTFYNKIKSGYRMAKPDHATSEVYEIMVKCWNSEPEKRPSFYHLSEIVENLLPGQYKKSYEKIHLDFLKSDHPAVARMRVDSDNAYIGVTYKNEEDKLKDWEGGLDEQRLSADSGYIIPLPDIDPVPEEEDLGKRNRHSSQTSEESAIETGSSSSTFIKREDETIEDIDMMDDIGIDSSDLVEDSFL

[12] = test system: MCF7; assay: Cell cycle arrest in human MCF7 cells assessed as accumulation at sub-G1 phase at 0.5 uM after 24 hrs using propidium iodide staining by FACS analysis (reference value: 0.17%); assay type: functional
[13] = target: Mitogen-activated protein kinase kinase kinase 9 (Homo sapiens) (UniProt P80192); assay: Inhibition of human MLK1 assessed as residual activity at 1 uM relative to control
[14] = target: Misshapen-like kinase 1 (Homo sapiens) (UniProt Q8N4C8); assay: Inhibition of human MINK assessed as residual activity at 1 uM relative to control
[15] = target: Serine/threonine-protein kinase pim-1 (Homo sapiens) (UniProt P11309); assay: Inhibition of human Pim-1 assessed as residual activity at 1 uM relative to control
[16] = target: Serine/threonine-protein kinase Nek6 (Homo sapiens) (UniProt Q9HC98); assay: Inhibition of human NEK6 assessed as residual activity at 1 uM relative to control
[17] = target: Insulin-like growth factor 1 receptor (Homo sapiens) (UniProt P08069); assay: Inhibition of IGF1-R (unknown origin) assessed as residual activity at 1 uM relative to control
Sequence of Insulin-like growth factor 1 receptor (Homo sapiens) (P08069 31-736 limits assumed): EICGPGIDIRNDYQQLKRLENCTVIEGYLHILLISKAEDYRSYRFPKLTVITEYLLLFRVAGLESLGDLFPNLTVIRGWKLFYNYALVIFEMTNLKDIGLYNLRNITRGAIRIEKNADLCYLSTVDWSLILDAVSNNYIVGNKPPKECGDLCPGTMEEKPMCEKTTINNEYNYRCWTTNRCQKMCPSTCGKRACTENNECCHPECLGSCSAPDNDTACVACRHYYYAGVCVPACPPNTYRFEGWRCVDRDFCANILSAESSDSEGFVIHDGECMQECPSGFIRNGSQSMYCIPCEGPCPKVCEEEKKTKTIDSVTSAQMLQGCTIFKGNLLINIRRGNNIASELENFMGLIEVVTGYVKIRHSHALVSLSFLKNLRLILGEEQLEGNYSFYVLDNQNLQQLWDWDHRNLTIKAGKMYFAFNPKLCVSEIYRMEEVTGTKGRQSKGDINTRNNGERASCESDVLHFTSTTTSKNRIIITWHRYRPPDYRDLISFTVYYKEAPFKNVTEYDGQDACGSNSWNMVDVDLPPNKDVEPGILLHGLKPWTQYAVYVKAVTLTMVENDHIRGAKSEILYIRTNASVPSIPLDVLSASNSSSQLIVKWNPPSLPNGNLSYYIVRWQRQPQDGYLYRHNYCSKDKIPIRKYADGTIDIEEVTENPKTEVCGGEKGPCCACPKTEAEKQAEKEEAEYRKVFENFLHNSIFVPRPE
Sequence of Insulin-like growth factor 1 receptor (Homo sapiens) (P08069 741-1367 limits assumed): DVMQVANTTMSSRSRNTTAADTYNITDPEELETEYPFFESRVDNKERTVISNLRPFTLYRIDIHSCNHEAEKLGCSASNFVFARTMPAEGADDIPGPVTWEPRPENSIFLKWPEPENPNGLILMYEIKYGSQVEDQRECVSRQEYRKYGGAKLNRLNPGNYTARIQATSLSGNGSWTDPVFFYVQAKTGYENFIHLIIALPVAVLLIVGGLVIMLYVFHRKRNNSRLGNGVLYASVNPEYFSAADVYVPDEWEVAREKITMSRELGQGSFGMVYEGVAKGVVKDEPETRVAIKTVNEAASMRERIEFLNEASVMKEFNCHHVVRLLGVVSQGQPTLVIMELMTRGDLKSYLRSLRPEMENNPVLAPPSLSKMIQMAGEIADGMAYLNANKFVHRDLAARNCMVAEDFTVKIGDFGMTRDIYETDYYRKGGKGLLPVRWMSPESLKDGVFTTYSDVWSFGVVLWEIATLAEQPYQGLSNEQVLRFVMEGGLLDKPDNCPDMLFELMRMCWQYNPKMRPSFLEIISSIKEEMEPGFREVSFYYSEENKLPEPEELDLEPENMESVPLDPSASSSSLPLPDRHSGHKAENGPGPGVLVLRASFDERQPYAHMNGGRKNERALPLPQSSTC

[18] = target: MAP kinase-interacting serine/threonine-protein kinase 2 (Homo sapiens) (UniProt Q9HBH9); assay: Inhibition of human Mnk2 assessed as residual activity at 1 uM relative to control
[19] = target: Receptor-type tyrosine-protein kinase FLT3 (Homo sapiens) (UniProt P36888); assay: Inhibition of FLT3 (unknown origin) assessed as residual activity at 10 uM relative to control
Sequence of Receptor-type tyrosine-protein kinase FLT3 (Homo sapiens) (P36888 whole entry): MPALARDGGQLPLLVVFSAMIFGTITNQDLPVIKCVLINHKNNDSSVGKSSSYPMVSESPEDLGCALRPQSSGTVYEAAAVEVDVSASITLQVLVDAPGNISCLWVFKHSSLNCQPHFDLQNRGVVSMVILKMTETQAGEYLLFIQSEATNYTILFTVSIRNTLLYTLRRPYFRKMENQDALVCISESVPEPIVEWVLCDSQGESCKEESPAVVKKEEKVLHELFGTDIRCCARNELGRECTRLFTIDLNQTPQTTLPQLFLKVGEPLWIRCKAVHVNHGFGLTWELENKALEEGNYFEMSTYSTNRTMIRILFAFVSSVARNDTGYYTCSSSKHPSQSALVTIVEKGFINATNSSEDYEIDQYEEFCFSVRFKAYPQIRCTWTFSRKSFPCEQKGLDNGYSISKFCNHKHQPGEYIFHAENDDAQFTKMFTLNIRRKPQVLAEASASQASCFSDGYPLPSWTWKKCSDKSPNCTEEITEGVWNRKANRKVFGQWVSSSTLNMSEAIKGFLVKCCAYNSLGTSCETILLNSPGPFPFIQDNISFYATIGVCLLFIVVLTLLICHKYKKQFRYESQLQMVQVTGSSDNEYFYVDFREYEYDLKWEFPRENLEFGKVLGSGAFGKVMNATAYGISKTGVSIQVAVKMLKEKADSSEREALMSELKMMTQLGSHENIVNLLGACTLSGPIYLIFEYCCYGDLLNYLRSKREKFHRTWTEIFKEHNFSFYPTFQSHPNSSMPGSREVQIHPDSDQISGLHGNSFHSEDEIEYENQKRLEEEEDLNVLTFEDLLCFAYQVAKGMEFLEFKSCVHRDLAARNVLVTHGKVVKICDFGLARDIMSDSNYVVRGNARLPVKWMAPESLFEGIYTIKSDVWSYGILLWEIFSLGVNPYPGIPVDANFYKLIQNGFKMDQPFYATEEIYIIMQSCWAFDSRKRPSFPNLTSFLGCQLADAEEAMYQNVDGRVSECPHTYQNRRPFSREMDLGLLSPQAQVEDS

[20] = test system: MCF7; assay: Cell cycle arrest in human MCF7 cells assessed as accumulation at G2/M phase at 1 uM after 24 hrs using propidium iodide staining by FACS analysis (reference value: 22.13%); assay type: functional
[21] = target: Insulin-like growth factor 1 receptor (Homo sapiens) (UniProt P08069); assay: Inhibition of IGF1-R (unknown origin) assessed as residual activity at 10 uM relative to control
[22] = target: Aurora kinase C (Homo sapiens) (UniProt Q9UQB9); assay: Inhibition of Aurora-C (unknown origin) assessed as residual activity at 1 uM relative to control
[23] = test system: U-251; assay: Antiproliferative activity against human U251 cells after 3 days by sulforhodamine B assay; assay type: functional; conditions: U-251, 72 h
[24] = target: Serine/threonine-protein kinase 24 (Homo sapiens) (UniProt Q9Y6E0); assay: Inhibition of human MST3 assessed as residual activity at 1 uM relative to control
[25] = target: Cyclin-dependent kinase 4/cyclin D1 (Homo sapiens) (UniProt P11802+P24385); assay: Inhibition of CDK4/CycD1 (unknown origin) assessed as residual activity at 1 uM relative to control; assay type: protein-complex assay
[26] = target: Serine/threonine-protein kinase Chk2 (Homo sapiens) (UniProt O96017); assay: Inhibition of CHK2 (unknown origin) assessed as residual activity at 10 uM relative to control
[27] = target: Platelet-derived growth factor receptor alpha (Homo sapiens) (UniProt P16234); assay: Inhibition of human PDGFRalpha assessed as residual activity at 1 uM relative to control
[28] = test system: HOP-62; assay: Antiproliferative activity against human HOP62 cells after 3 days by sulforhodamine B assay; assay type: functional; conditions: HOP-62, 72 h
In short: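 Tested in the NCI 60 cell line panel. GI50 is the concentration giving 50% inhibition of cell growth, and values are the mean of two series of tests.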

Sequence of Calcium/calmodulin-dependent protein kinase type II subunit gamma (Homo sapiens) (Q13555 whole entry): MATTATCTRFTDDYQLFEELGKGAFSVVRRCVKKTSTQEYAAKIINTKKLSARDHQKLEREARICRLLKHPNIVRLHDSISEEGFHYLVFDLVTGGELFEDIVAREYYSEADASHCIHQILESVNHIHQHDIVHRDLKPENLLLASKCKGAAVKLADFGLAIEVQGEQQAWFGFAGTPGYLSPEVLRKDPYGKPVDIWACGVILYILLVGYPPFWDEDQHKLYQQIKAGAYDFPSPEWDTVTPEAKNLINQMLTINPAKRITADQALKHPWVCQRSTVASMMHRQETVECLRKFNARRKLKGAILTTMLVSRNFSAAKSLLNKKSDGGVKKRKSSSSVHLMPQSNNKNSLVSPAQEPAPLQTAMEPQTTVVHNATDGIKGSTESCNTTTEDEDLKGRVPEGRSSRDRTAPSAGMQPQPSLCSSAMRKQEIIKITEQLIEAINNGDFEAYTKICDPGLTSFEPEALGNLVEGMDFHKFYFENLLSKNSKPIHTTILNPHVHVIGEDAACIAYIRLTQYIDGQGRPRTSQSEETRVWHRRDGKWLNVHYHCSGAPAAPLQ

How did the Activity [1] turn out when `O=C1Nc2ncccc2/C1=C1/Nc2ncccc2C1=O` was run?
The Activity was 103%.

And the Activity [2]?
The Activity was 94%.

What about the Activity [3] of the same compound?
The Activity was 73%.

What about the Activity [4] of the same compound?
Its Activity is 109%.

What about the Activity [5] of the same compound?
The Activity was 98%.

What about the Activity [6] of the same compound?
Its Activity is 100%.

What about the Activity [7] of the same compound?
Its Activity is 79%.

What about the Activity [8] of the same compound?
Its Activity is 127%.

And the Activity [9]?
Its Activity is 93%.

What about the Activity [10] of the same compound?
Its Activity is 91%.

What about the Activity [11] of the same compound?
Its Activity is 88%.

What about the Activity [12] of the same compound?
Its Activity is 0.37%.

What about the Activity [13] of the same compound?
Its Activity is 61%.

And the Activity [14]?
The Activity was 62%.

What about the Activity [15] of the same compound?
Its Activity is 108%.

What about the Activity [16] of the same compound?
Its Activity is 61%.

And the Activity [17]?
The Activity was 94%.

And the Activity [18]?
Its Activity is 99%.

What about the Activity [19] of the same compound?
The Activity was 86%.

And the Activity [20]?
Its Activity is 22.63%.

And the Activity [21]?
The Activity was 94%.

What about the Activity [22] of the same compound?
Its Activity is 89%.

What about the GI50 [23] of the same compound?
The GI50 was 1100 nM.

What about the Activity [24] of the same compound?
Its Activity is 113%.

What about the Activity [25] of the same compound?
The Activity was 100%.

And the Activity [26]?
Its Activity is 84%.

And the Activity [27]?
The Activity was 96%.

And the GI50 [28]?
Its GI50 is 1370 nM.
